Active and inactive are the calls of the source. The calls are words filed in the database; no cut-off is given here.
Legend:
[1] = target: Retinoic acid receptor alpha (Homo sapiens) (UniProt P10276); experiment: Antagonist activity at human RARalpha expressed in COS-1 cells assessed as inhibition of Am80-induced transactivation by luciferase reporter gene assay
[2] = tested on: Retinoid X receptor beta (Mus musculus); experiment: Antagonist activity at mouse RXRbeta expressed in COS-1 cells assessed as inhibition of PA024-induced transactivation by luciferase reporter gene assay
[3] = tested on: HL-60; experiment: Induction of human HL60 cell differentiation by NBT reduction assay; type: functional, cell-based
Method in brief: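 HL-60 cells in RPMI1640 with 5% FBS were seeded at about 8 × 10⁴ cells/mL and given compound from a 2 mM ethanol stock (final ethanol below 0.5%) for 4 days. Differentiation was scored by NBT reduction: 20 min at 37 °C with 0.2% NBT and 200 ng/mL TPA, counting formazan-positive cells among at least 200. EC₅₀ is the concentration differentiating 50% of cells with compound alone.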

[4] = tested on: HL-60; experiment: Inhibition of Am80-induced cell differentiation in human HL60 cells by NBT reduction assay; type: functional, cell-based
Method in brief: (§1)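 Cells were co-treated with 3.3 × 10⁻¹⁰ M Am80 plus test compound (ethanol, final below 0.5%), seeded at about 8 × 10⁴ cells/mL in RPMI1640 with 5% FBS, and held 4 days. The percentage of differentiated cells was determined by NBT/TPA reduction (20 min, 37 °C), counting at least 200 cells.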

[5] = target: Retinoic acid receptor gamma (Homo sapiens) (UniProt P13631); experiment: Antagonist activity at human RARgamma expressed in COS-1 cells assessed as inhibition of ATRA-induced transactivation by luciferase reporter gene assay
[6] = tested on: Retinoid X receptor gamma (Mus musculus); experiment: Antagonist activity at mouse RXRgamma expressed in COS-1 cells assessed as inhibition of PA024-induced transactivation by luciferase reporter gene assay
[7] = tested on: HL-60; experiment: Inhibition of Am80-induced cell differentiation in human HL60 cells at 1 x 10^-6 M after 4 days by NBT reduction assay; type: functional; conditions: HL-60, 96 h
Method in brief: as §1

[8] = target: Retinoic acid receptor RXR-alpha (Mus musculus) (UniProt P28700); experiment: Antagonist activity at mouse RXRalpha expressed in COS-1 cells assessed as inhibition of PA024-induced transactivation by luciferase reporter gene assay
[9] = target: Retinoic acid receptor beta (Homo sapiens) (UniProt P10826); experiment: Antagonist activity at human RARbeta expressed in COS-1 cells assessed as inhibition of Am80-induced transactivation by luciferase reporter gene assay
[10] = tested on: HL-60; experiment: Inhibition of Am80-induced cell differentiation in human HL60 cells at 1 x 10^-7 M after 4 days by NBT reduction assay; type: functional; conditions: HL-60, 96 h
Method in brief: as §1

[11] = tested on: HL-60; experiment: Synergistic induction of human HL60 cell differentiation in presence of RAR agonist Am80 at 1 X 10^-10 M; type: functional
Method in brief: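 Synergy was tested in HL-60 cells given test compound together with 1 × 10⁻¹⁰ M Am80 for 4 days, with each agent also assayed alone. Differentiation was scored by NBT reduction (0.2% NBT, 200 ng/mL TPA, 20 min, 37 °C; ≥200 cells). SEC₅₀ is the concentration giving 50% differentiated cells in the presence of Am80.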

Sequence of Retinoic acid receptor beta (Homo sapiens) (P10826 whole entry, looked up): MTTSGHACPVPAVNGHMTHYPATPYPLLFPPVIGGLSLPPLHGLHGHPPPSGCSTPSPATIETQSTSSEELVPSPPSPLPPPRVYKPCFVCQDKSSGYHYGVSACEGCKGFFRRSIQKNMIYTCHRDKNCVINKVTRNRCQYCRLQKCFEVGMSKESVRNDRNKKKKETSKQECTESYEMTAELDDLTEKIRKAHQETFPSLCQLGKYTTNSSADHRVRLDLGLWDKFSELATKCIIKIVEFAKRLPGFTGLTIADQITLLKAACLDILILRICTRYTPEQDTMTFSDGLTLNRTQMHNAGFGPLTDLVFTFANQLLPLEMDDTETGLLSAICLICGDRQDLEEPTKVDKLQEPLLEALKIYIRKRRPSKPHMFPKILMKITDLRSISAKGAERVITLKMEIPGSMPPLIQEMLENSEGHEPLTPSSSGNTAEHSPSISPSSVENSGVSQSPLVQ
Sequence of Retinoic acid receptor gamma (Homo sapiens) (P13631 whole entry, looked up): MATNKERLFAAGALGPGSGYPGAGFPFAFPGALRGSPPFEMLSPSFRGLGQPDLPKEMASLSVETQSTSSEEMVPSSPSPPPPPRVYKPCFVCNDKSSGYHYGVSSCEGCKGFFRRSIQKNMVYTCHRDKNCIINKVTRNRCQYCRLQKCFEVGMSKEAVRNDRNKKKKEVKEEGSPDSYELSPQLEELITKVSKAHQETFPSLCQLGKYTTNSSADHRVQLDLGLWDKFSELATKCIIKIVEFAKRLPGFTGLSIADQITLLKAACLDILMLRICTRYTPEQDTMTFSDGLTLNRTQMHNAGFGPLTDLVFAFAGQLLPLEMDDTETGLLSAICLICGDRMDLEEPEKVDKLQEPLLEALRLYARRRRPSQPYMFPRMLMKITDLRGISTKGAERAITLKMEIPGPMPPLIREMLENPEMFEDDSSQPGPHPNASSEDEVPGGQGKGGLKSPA
Sequence of Retinoic acid receptor alpha (Homo sapiens) (P10276 whole entry, looked up): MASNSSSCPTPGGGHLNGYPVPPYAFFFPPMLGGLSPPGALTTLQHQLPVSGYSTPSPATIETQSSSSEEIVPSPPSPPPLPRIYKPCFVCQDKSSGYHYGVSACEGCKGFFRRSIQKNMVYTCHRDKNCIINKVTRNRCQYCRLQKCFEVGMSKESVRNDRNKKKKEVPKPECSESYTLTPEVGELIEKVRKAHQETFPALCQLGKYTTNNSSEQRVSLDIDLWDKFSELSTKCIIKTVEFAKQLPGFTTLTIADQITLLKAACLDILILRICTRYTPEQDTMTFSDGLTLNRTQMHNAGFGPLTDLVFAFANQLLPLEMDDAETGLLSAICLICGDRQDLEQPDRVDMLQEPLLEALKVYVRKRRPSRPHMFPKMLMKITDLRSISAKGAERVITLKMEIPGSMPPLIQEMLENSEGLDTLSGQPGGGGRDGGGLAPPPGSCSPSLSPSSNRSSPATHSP
Sequence of Retinoic acid receptor RXR-alpha (Mus musculus) (P28700 whole entry, looked up): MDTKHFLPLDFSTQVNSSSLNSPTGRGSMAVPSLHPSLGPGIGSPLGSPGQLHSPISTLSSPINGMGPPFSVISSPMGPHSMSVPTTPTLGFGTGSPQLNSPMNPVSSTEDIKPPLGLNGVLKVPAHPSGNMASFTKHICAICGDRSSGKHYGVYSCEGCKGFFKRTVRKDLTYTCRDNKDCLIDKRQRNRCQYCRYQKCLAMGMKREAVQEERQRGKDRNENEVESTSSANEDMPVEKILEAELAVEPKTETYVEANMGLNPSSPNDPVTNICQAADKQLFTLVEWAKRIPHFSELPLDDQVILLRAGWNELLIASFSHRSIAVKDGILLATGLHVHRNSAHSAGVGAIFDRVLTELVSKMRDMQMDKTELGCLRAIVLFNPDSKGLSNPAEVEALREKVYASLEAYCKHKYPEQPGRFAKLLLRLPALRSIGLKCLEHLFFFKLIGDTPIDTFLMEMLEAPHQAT

| Structure (SMILES) | Activity [3] | inhibition [4] | Differentiated cells % at 1 µM [7] [%] | Differentiated cells % at 0.1 µM [10] [%] | also measured |
| --- | --- | --- | --- | --- | --- |
| CCCCCCCN(c1ccc(C(=O)O)cc1)c1ccc2c(c1)C(C)(C)CCC2(C)C | inactive | Dose-dependent effect | < 10 |  | inhibition [1]: Dose-dependent effect; inhibition [2]: inactive; inhibition [5]: Dose-dependent effect; inhibition [6]: inactive; inhibition [8]: inactive; inhibition [9]: Dose-dependent effect |
| CC1(C)CCC(C)(C)c2cc(N(Cc3ccccc3-c3ccccc3)c3ccc(C(=O)O)cc3)ccc21 | inactive | Dose-dependent effect | < 10 | 10 |  |
| CC1(C)CCC(C)(C)c2cc(N(CC3CC3)c3ccc(C(=O)O)cc3)ccc21 |  |  |  |  | SEC50 [11]: 8.1 ×10⁻¹⁰ M; EC50 ([3]; hl-60): Not Active |
| CCCCCCCCN(c1ccc(C(=O)O)cc1)c1ccc2c(c1)C(C)(C)CCC2(C)C | inactive | Dose-dependent effect | < 10 |  |  |
| CCOc1c(F)c(F)c(CN(c2ccc(C(=O)O)cc2)c2ccc3c(c2)C(C)(C)CCC3(C)C)c(F)c1F | inactive | Dose-dependent effect | < 10 | < 10 | inhibition [1]: Dose-dependent effect; inhibition [2]: inactive; inhibition [5]: Dose-dependent effect; inhibition [6]: inactive; inhibition [8]: inactive; inhibition [9]: Dose-dependent effect |
| CC1(C)CCC(C)(C)c2cc(N(Cc3ccc(C(F)(F)F)cc3)c3ccc(C(=O)O)cc3)ccc21 | inactive | Dose-dependent effect | < 10 |  |  |
| CC1(C)CCC(C)(C)c2cc(Nc3ccc(C(=O)O)cc3)ccc21 |  |  |  |  | SEC50 [11]: 2 ×10⁻⁸ M; EC50 ([3]; Homo sapiens, HL-60, read-out: EC50): 680 nM |
| CC1(C)CCC(C)(C)c2cc(N(Cc3ccc4ccccc4c3)c3ccc(C(=O)O)cc3)ccc21 | inactive | Dose-dependent effect | < 10 | 30 |  |
| Cc1ccc(CN(c2ccc(C(=O)O)cc2)c2ccc3c(c2)C(C)(C)CCC3(C)C)cc1 | inactive | Dose-dependent effect | < 10 |  |  |
| CC1(C)CCC(C)(C)c2cc(N(Cc3ccccc3)c3ccc(C(=O)O)cc3)ccc21 | inactive |  |  |  |  |

Source: ChEMBL document CHEMBL1764950, “Diphenylamine-based retinoid antagonists: regulation of RAR and RXR function depending on the N-substituent” (Bioorg Med Chem, 2011)
